Experimental data taken from ChEMBL document CHEMBL1122394, “Synthesis of potential anticancer agents. Pyrido[4,3-b][1,4]oxazines and pyrido[4,3-b][1,4]thiazines” (J Med Chem, 1983).

Columns and labels:
L1210 [1] = assay: Concentration that causes a mitotic index (fraction of cells in mitosis divided by total cells) of 0.5 for cultured lymphoid leukemia L1210 cells after exposure of 12 hr; assay type: functional, Mus musculus
In short: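 Cultured lymphoid leukemia L1210 cells exposed to agent for 12 h. Mitotic index is the fraction of cells in mitosis over total cells. The value is the agent concentration giving a mitotic index of 0.5.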

L1210 [2] = assay: Antiproliferative activity against lymphoid leukemia L1210 cells after 48 hr exposure.; assay type: functional; conditions: Mus musculus, L1210, 48 h; read-out: ID50 (the source's name)
Mus musculus [3] = assay: Increase in life span of mice with lymphocytic leukemia P388 10E6 tumor cell implant (intraperitoneally) at the highest nontoxic dose of 300 mg/kg tested; assay type: functional; conditions: P388, ip, route intraperitoneal
In short: (§1)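 Mice bore P388 lymphocytic leukemia. The value is the increase in life span at the highest nontoxic dose tested, with toxicity judged by weight change.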

Mus musculus [4] = assay: Increase in life span of mice with lymphocytic leukemia P388 10E6 tumor cell implant (intraperitoneally) at the highest nontoxic dose of 200 mg/kg tested; assay type: functional; conditions: P388, ip, route intraperitoneal; in short: as §1
Mus musculus [5] = assay: Increase in life span of mice with lymphocytic leukemia P388 10E6 tumor cell implant (intraperitoneally) at the highest nontoxic dose of 75 mg/kg tested; assay type: functional; conditions: P388, ip, route intraperitoneal; in short: as §1
Mus musculus [6] = assay: Increase in life span of mice with lymphocytic leukemia P388 10E6 tumor cell implant (intraperitoneally) at the highest nontoxic dose of 100 mg/kg tested; assay type: functional; conditions: P388, ip, route intraperitoneal; in short: as §1
Mus musculus [7] = assay: Compound tested for weight change in mice at a dose of 400 mg/kg; Toxic; assay type: toxicity, organism-based; set-up: dose 400 mg/kg; conditions: in vivo
Mus musculus [8] = assay: Increase in life span of mice with lymphocytic leukemia P388 10E6 tumor cell implant (intraperitoneally) at the highest nontoxic dose of 150 mg/kg tested; assay type: functional; conditions: P388, ip, route intraperitoneal; in short: as §1
Mus musculus [9] = assay: Compound tested for weight change in mice at a dose of 200 mg/kg; Toxic; assay type: toxicity, organism-based; set-up: dose 200 mg/kg; conditions: in vivo

Row | SMILES | MI0.5 (L1210 [1]) [µM] | IC50 (L1210 [2]) [nM] | ILS at 300 mg/kg (Mus musculus [3]) [%] | other results
1 | CCOC(=O)Nc1cc2c(c(N)n1)N=C(c1cccc(OC)c1)CO2 | 0.1 | 52 |  | 
2 | CCOC(=O)Nc1cc2c(c(N)n1)N=C(c1ccccc1)CS2 | >10 | 6100 | 0 | 
3 | CCOC(=O)Nc1cc2c(c(N)n1)N=C(c1ccccc1)C(C)(C)S2 |  | > 10000 |  | 
4 | CCOC(=O)Nc1cc2c(c(N)n1)N=C(c1ccccc1)C(c1ccccc1)O2 (stereo not given) | 3 | 880 |  | ILS at 200 mg/kg (Mus musculus [4]): 2%
5 | CCOC(=O)Nc1cc2c(c(N)n1)N=C(c1cc(OC)cc(OC)c1)C(C)O2 (stereo not given) | 2.9 | 1250 |  | 
6 | CCOC(=O)Nc1cc2c(c(N)n1)N=C(c1cc(OC)c(OC)c(OC)c1)CO2 |  | > 3000 | 0 | 
7 | CCOC(=O)Nc1cc2c(c(N)n1)N=C(c1cccc(OC)c1)CS2 | 2 | 530 |  | ILS at 75 mg/kg (Mus musculus [5]): 3%
8 | CCOC(=O)Nc1cc2c(c(NC(=O)CBr)n1)N=C(c1ccccc1)CO2 | 11 | 2200 |  | 
9 | CCOC(=O)Nc1cc2oc(=O)c(-c3ccccc3)nc2c(N)n1 |  | 3000 | 0 | 
10 | CCOC(=O)Nc1cc2c(c(N)n1)N=C(c1ccc(OC)cc1)CS2 | 4.9 | 340 | 3 | 
11 | CCOC(=O)Nc1cc2c(c(N)n1)N=C(c1ccccc1)CO2 | 0.56 | 225 |  | ILS at 100 mg/kg (Mus musculus [6]): 44%; ILS at 200 mg/kg (Mus musculus [4]): 80%; Toxicity (Mus musculus [7]): Toxic
12 | CCOC(=O)Nc1cc2c(c(N)n1)N=C(c1ccccc1)C(C)O2 (stereo not given) | 0.49 | 110 |  | ILS at 100 mg/kg (Mus musculus [6]): 49%
13 | CCOC(=O)Nc1cc2c(c(N)n1)N=C(c1ccccc1)C(C)S2 (stereo not given) | 9.6 | 1600 |  | ILS at 150 mg/kg (Mus musculus [8]): 10%
14 | CCOC(=O)Nc1cc2c(c(N)n1)N=C(c1ccc([N+](=O)[O-])cc1)CO2 |  | > 3000 | 0 | 
15 | CCOC(=O)Nc1cc2c(c(/N=C/N(C)C)n1)N=C(c1ccccc1)CO2 | 0.78 | 310 |  | ILS at 100 mg/kg (Mus musculus [6]): 1%; Toxicity (Mus musculus [9]): Toxic
16 | CCOC(=O)Nc1cc2c(c(N)n1)N=C(c1ccc(Cl)cc1)CO2 |  | > 3000 | 0 | 
17 | CCOC(=O)Nc1cc2c(c(N)n1)N=C(c1ccc3ccccc3c1)CS2 | 3 | 580 | 5 | 
